Compound activity from PubChem.
In the library only some 1.9% were active in any assay of this set; here they are far more common.
LANA-H2A inh: blocks KSHV LANA binding to histone H2A/H2B; Q9QR71; cell-free LANA-H2A/H2B peptide, fluorescence polarization; inhibition, % (concentration not given with the values); actives 0.6% (n = 320,000); AID 2629; in the data active means inhibition mostly above about 10%, no sharp cut-off; inactive means mostly below about 6.7%
HDAC3 inhib: inhibitors of human histone deacetylase 3; O15379; recombinant HDAC3, fluorogenic peptide/trypsin coupled, fluorescence; inhibition, % at 8.3 µM; actives 0.15% (n = 320,000); AID 2718; in the data active means inhibition above about 26%, passing the limit was not always enough; inconclusive means no clear call, values can overlap the other calls
CaV13 FRET inh: Disruptors of the CACNA1D IQ motif to Ca2+-dependent inactivation inhibitor domain association, primary screening, Förster resonance energy transfer in intact living …; HEK cells, CFP/YFP FRET ICDI-IQ, plate reader, 10 min; percent FRET-ratio fall versus neutral wells; inhibition, % at 12.3 µM; actives 0.098% (n = 340,000); AID 743397;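 active means mean replicate inhibition of at least 30% and at least 1% of replicates passing that level; inconclusive means only one of the two criteria is met; inactive means neither criterion is met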
Runt-SMMHC FRET: blocks binding of human RUNX1 Runt domain to CBFb-SMMHC. Q01196+Q13951. Cerulean-Runt/Venus-CBFb-SMMHC FRET ratio 530/480, 1 h. inhibition, % at 20 µM. actives 0.74% (n = 220,000);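 active means mean inhibition across duplicate retests at 20 µM reaching about 50%, limit read from the data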;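 further: inhibitors lower the FRET ratio by blocking Runt binding to CBFb-SMMHC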
RanGTP-Impb inh: disruptors of Ran-importin-beta complex formation – biochemical, FRET, CFP-Ran, YFP-importin-beta, homogeneous, primary screen. cell-free CFP-Ran/YFP-importin-beta FRET ratio. inhibition, % (no concentration beside the values). actives 1.1% (n = 300,000). AID 2216;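 active means more than half of the replicate wells show a fall in the fluorescence ratio signal beyond about 16%, limit read from the data, passing the limit was not always enough; inconclusive means exactly half of the replicate wells pass the set limit; inactive means fewer than half of replicates pass the limit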
Runt-CBFb FRET: blocks binding of human RUNX1 Runt domain to CBFb; Cerulean-Runt/Venus-CBFb FRET ratio 530/480, 1 h; inhibition, % at 20 µM; actives 0.46% (n = 220,000);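 active means inhibition over about 50% at 20 µM in the single-dose screen, limit read from the data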
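Assay system: Cerulean-Runt domain / Medium: Tris 50 mM pH 7.5, KCl, K2SO4, 0.01% BSA / Timing: protein complex preformed 1 h, compound exposure 1 h, room temperature, dark / Measured by: FRET, excitation 422 nm, emission at 530 and 480 nm / Evaluation: loss of energy transfer signal / Control set: 5 µM unlabeled CBFb as full-inhibition high control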
Runt-CBFb TRFRET: inhibitors of human RUNX1 Runt domain binding to CBFb; shares compounds with Runt-CBFb FRET; TR-FRET RUNX1 Runt domain-CBFb binding; inhibition, % at 20 µM; actives 20% (n = 480); AID 1502; in the data active means inhibition above about 40%
Numbers stand for hits.

What do the screens show for `O=C(NCCN1CCCCC1)Nc1ccc([N+](=O)[O-])cc1`?
LANA-H2A inh: inactive; HDAC3 inhib: inactive; CaV13 FRET inh: inactive; RanGTP-Impb inh: inactive

Results for CCOC(=O)c1cnc(-n2nc(C)cc2C)nc1Nc1ccc2c(c1)OCO2 ?
Runt-SMMHC FRET: inactive; Runt-CBFb FRET: 73; Runt-CBFb TRFRET: inactive

What do the screens show for `Cc1ccc(-n2ccnc(SCC(=O)NCCc3ccccc3)c2=O)cc1F`?
CaV13 FRET inh: inactive; RanGTP-Impb inh: inactive

What do the screens show for `CCC1CCCCN1C(=O)CSc1nc(N)c(NC(=O)c2ccco2)c(=O)[nH]1` (stereo not given)?
LANA-H2A inh: inactive; HDAC3 inhib: inactive; CaV13 FRET inh: inactive; Runt-SMMHC FRET: inactive; RanGTP-Impb inh: inactive; Runt-CBFb FRET: 63.1; Runt-CBFb TRFRET: inactive

How did Oc1ccc(/C=N/N=C(c2ccccc2)c2ccccc2)c(O)c1O do in these assays?
LANA-H2A inh: inactive; HDAC3 inhib: inactive; CaV13 FRET inh: inactive; Runt-SMMHC FRET: inactive; Runt-CBFb FRET: 57; Runt-CBFb TRFRET: 63

How did O=C1C2C3C=CC(CO)(O3)C2C(=O)N1c1ccccc1-c1ccccc1 (stereo not given) do in these assays?
LANA-H2A inh: inactive; HDAC3 inhib: inactive; Runt-SMMHC FRET: 68; Runt-CBFb FRET: 61; Runt-CBFb TRFRET: 70

What do the screens show for `Cc1ccc(-c2cc(-c3ccccc3)[nH]c(=S)c2C#N)cc1`?
LANA-H2A inh: inactive; HDAC3 inhib: inactive; CaV13 FRET inh: inactive; Runt-SMMHC FRET: inactive; RanGTP-Impb inh: inactive; Runt-CBFb FRET: inactive

What do the screens show for `O=C(c1cccs1)n1nc(-c2cccnc2)nc1NCc1ccco1`?
CaV13 FRET inh: inactive; Runt-SMMHC FRET: inactive; RanGTP-Impb inh: inactive; Runt-CBFb FRET: inactive

What do the screens show for `COC(=O)CC1C(=O)NC2CCCCC2N1C(=O)CCl` (stereo not given)?
LANA-H2A inh: inactive; HDAC3 inhib: inactive; CaV13 FRET inh: inactive; Runt-SMMHC FRET: inactive; RanGTP-Impb inh: inactive; Runt-CBFb FRET: 51; Runt-CBFb TRFRET: inactive

What do the screens show for `COc1ccc(OC)c(NC(=O)c2ccccc2SC)c1`?
LANA-H2A inh: inactive; HDAC3 inhib: inactive; CaV13 FRET inh: inactive; Runt-SMMHC FRET: inactive; RanGTP-Impb inh: inactive; Runt-CBFb FRET: inactive

Results for O=C(O)c1cccc(S(=O)(=O)Nc2ccc(Oc3ccccc3)cc2)c1 ?
LANA-H2A inh: inactive; HDAC3 inhib: inactive; CaV13 FRET inh: inactive

How did CCCS(=O)(=O)N1CCCC(C(=O)NCCCN(C)c2ccccc2)C1 (stereo not given) do in these assays?
LANA-H2A inh: inactive; HDAC3 inhib: inactive; Runt-SMMHC FRET: inactive; RanGTP-Impb inh: inactive; Runt-CBFb FRET: 57; Runt-CBFb TRFRET: inactive

How did COc1ccc(NC2CCCN(C(=O)c3cc(C)nc4cc(F)ccc34)C2)cc1 (stereo not given) do in these assays?
LANA-H2A inh: inactive; HDAC3 inhib: inactive; CaV13 FRET inh: inactive; RanGTP-Impb inh: inactive

How did CC1=C(C(=O)Nc2ccccc2)C(c2ccc3c(c2)OCO3)C2=C(CCCC2=O)N1 (stereo not given) do in these assays?
LANA-H2A inh: inactive; HDAC3 inhib: inactive; CaV13 FRET inh: inactive; Runt-SMMHC FRET: inactive; RanGTP-Impb inh: inactive; Runt-CBFb FRET: inactive

What do the screens show for `O=C(OCC1CC(c2ccccc2Cl)=NO1)c1ccc(Br)cc1` (stereo not given)?
LANA-H2A inh: inactive; HDAC3 inhib: inactive; CaV13 FRET inh: inactive; Runt-SMMHC FRET: inactive; RanGTP-Impb inh: inactive; Runt-CBFb FRET: inactive

Results for Cc1cccn2c(=O)c3cc(C(=O)NC4CCCCC4)c(=N)n(Cc4ccc(F)cc4)c3nc12 ?
LANA-H2A inh: inactive; HDAC3 inhib: inactive; CaV13 FRET inh: inactive; RanGTP-Impb inh: inactive

What do the screens show for `Cn1cc(C(=O)Nc2ccc(F)c(Cl)c2)cn1`?
LANA-H2A inh: inactive; HDAC3 inhib: inactive; CaV13 FRET inh: inactive; Runt-SMMHC FRET: inactive; RanGTP-Impb inh: inactive; Runt-CBFb FRET: inactive

Results for Fc1ccccc1C1CC(c2ccco2)=Nc2ccccc2S1 (stereo not given) ?
LANA-H2A inh: inactive; HDAC3 inhib: inactive; CaV13 FRET inh: inactive; Runt-SMMHC FRET: inactive; RanGTP-Impb inh: inactive; Runt-CBFb FRET: 50.4; Runt-CBFb TRFRET: inactive

How did COc1ccc(Cl)cc1NC(=O)CCN1C(=O)C2C3C=CC(C4CC34)C2C1=O (stereo not given) do in these assays?
LANA-H2A inh: inactive; HDAC3 inhib: inactive; CaV13 FRET inh: inactive; RanGTP-Impb inh: inactive

Results for COc1cc(C2C3=C(CC(C)(C)CC3=O)Nc3c2c(=O)[nH]c(=O)n3Cc2ccccc2)ccc1O (stereo not given) ?
CaV13 FRET inh: inactive; Runt-SMMHC FRET: 115; RanGTP-Impb inh: inconclusive; Runt-CBFb FRET: 76; Runt-CBFb TRFRET: inactive

Results for CSc1ccc(/C=C(\C(=O)O)c2ccc(S(=O)(=O)N3CCCCC3)s2)cc1 ?
LANA-H2A inh: inactive; HDAC3 inhib: inactive; CaV13 FRET inh: inactive; Runt-SMMHC FRET: inactive; RanGTP-Impb inh: 45.3; Runt-CBFb FRET: inactive

What do the screens show for `CCCn1c(=NC(=O)c2c(-c3c(F)cccc3Cl)noc2C)c(C(=O)OCC)cc2c(=O)n3ccccc3nc21`?
LANA-H2A inh: inactive; HDAC3 inhib: inactive; Runt-SMMHC FRET: 60; RanGTP-Impb inh: inactive; Runt-CBFb FRET: 72; Runt-CBFb TRFRET: inactive

What do the screens show for `CC(C)(C)OC(=O)CC[C@@H](C(=O)NCCCCCCCCCCC(=O)N1CCN(C(=O)OC(C)(C)C)CC1)n1cc(CCCCCNC(=O)OC(C)(C)C)nn1`?
LANA-H2A inh: inactive; HDAC3 inhib: inactive; CaV13 FRET inh: inactive

Results for C/C(CC(=O)NC(C)C)=N\NC(=O)C(c1ccccc1)c1ccccc1 ?
LANA-H2A inh: inactive; HDAC3 inhib: inactive; CaV13 FRET inh: inactive; Runt-SMMHC FRET: inactive; RanGTP-Impb inh: inactive; Runt-CBFb FRET: inactive

Results for COC(=O)C1=C(C)N(Cc2ccccc2)C(=NCc2cccc(Cl)c2)N[C@H]1c1cccc(F)c1 ?
LANA-H2A inh: inactive; HDAC3 inhib: inactive

Results for CCOCCCn1c(=N)c(C(=O)NCc2ccc3c(c2)OCO3)cc2c(=O)n3ccccc3nc21 ?
CaV13 FRET inh: inactive; Runt-SMMHC FRET: 125; RanGTP-Impb inh: 29; Runt-CBFb FRET: 51; Runt-CBFb TRFRET: inactive

Results for O=CN/C=C/c1cc(O)ccc1O ?
LANA-H2A inh: inactive; HDAC3 inhib: inactive; Runt-SMMHC FRET: 59; Runt-CBFb FRET: 65; Runt-CBFb TRFRET: inactive

What do the screens show for `COC(=O)c1ccc(C(=O)OC)c(N)c1`?
LANA-H2A inh: inactive; HDAC3 inhib: inactive; Runt-SMMHC FRET: 110; Runt-CBFb FRET: 68; Runt-CBFb TRFRET: 43

Results for CCn1c(NCc2cccs2)nc2ccccc21 ?
LANA-H2A inh: inactive; HDAC3 inhib: inactive; CaV13 FRET inh: inactive; Runt-SMMHC FRET: inactive; RanGTP-Impb inh: inactive; Runt-CBFb FRET: inactive
